From ChEMBL document CHEMBL1828575, “Design, synthesis and antiproliferative activities of biarylolefins based on polyhydroxylated and carbohydrate scaffolds” (Eur J Med Chem, 2011)

Columns and labels:
Assay type in all cases: functional
PC-3 [1] = assay: Cytotoxicity against human PC3 cells assessed as cellular growth at 10 uM after 48 hrs by SRB assay
Method in brief: (§1)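 NCI-60 panel lines grown in RPMI 1640 with 5% FBS and 2 mM L-glutamine. Plated at 5000–40,000 cells/well and preincubated 24 h at 37 °C, 5% CO₂, with time-zero plates fixed in TCA. Compounds, dissolved in DMSO and diluted in medium, were applied for 48 h. Cells were TCA-fixed (10% final for adherent, 16% for suspension) and stained with 0.4% SRB in 1% acetic acid. Dye was solubilised in 10 mM Tris base and read at 515 nm; growth was expressed as a percentage of untreated control.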

HT-29 [2] = assay: Cytotoxicity against human HT-29 cells assessed as cellular growth at 10 uM after 48 hrs by SRB assay
Method in brief: (§2)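 NCI60 single-dose screen of cells in RPMI 1640 with 5% FBS and 2 mM L-glutamine, preincubated 24 h at 37 °C, 5% CO₂. Cells were then exposed 48 h to compound added from DMSO stock. TCA-fixed, stained with 0.4% SRB in 1% acetic acid, dye solubilised in 10 mM Tris base and read at 515 nm. Growth is given as percent of untreated control.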

KM12 = assay: Cytotoxicity against human KM12 cells assessed as cellular growth at 10 uM after 48 hrs by SRB assay; method in brief: as §2
NCI-H322M [3] = assay: Cytotoxicity against human NCI-H322M cells assessed as cellular growth at 10 uM after 48 hrs by SRB assay; method in brief: as §1
CCRF-CEM = assay: Cytotoxicity against human CCRF-CEM cells assessed as cellular growth at 10 uM after 48 hrs by SRB assay; method in brief: as §2
MOLT-4 = assay: Cytotoxicity against human MOLT4 cells assessed as cellular growth at 10 uM after 48 hrs by SRB assay; method in brief: as §1
RPMI-8226 = assay: Cytotoxicity against human RPMI8226 cells assessed as cellular growth at 10 uM after 48 hrs by SRB assay; method in brief: as §1
A549 [4] = assay: Cytotoxicity against human A549 cells assessed as cellular growth at 10 uM after 48 hrs by SRB assay; method in brief: as §2
HCT-15 = assay: Cytotoxicity against human HCT15 cells assessed as cellular growth at 10 uM after 48 hrs by SRB assay; method in brief: as §2
NCI-H460 = assay: Cytotoxicity against human NCI-H460 cells assessed as cellular growth at 10 uM after 48 hrs by SRB assay; method in brief: as §1
EKVX = assay: Cytotoxicity against human EKVX cells assessed as cellular growth at 10 uM after 48 hrs by SRB assay; method in brief: as §2
OVCAR-5 = assay: Cytotoxicity against human OVCAR5 cells assessed as cellular growth at 10 uM after 48 hrs by SRB assay; method in brief: as §1
786-0 = assay: Cytotoxicity against human 786-0 cells assessed as cellular growth at 10 uM after 48 hrs by SRB assay; method in brief: as §2
SF-539 = assay: Antitumor activity against human SF539 cells after 48 hrs by SRB assay; settings: SF-539, 48 h
Method in brief: (§3)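 NCI60 panel cells grown in RPMI 1640 with 5% FBS and 2 mM L-glutamine, plated at 5000–40,000 cells/well and preincubated 24 h at 37 °C, 5% CO₂. Compound was added from DMSO at five concentrations, 10-fold or 1/2 log dilutions, then incubated 48 h.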

DU-145 = assay: Antitumor activity against human DU145 cells after 48 hrs by SRB assay; settings: DU-145, 48 h
Method in brief: (§4)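 NCI60 panel in RPMI 1640 with 5% FBS and 2 mM L-glutamine. Cells were plated at 5000–40,000/well by doubling time, held 24 h, then time-zero plates were TCA-fixed. Five concentrations (10-fold or half-log dilutions of DMSO stocks) were applied for 48 h at 37 °C, 5% CO2. Cells were fixed with cold TCA (10% final adherent, 16% suspension) and stained with 0.4% SRB. Bound dye was dissolved in 10 mM Tris and read at 515 nm. GI50, TGI and LC50 were calculated per line.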

PC-3 [5] = assay: Antitumor activity against human PC3 cells after 48 hrs by SRB assay; settings: PC-3, 48 h; method in brief: as §4
TK-10 = assay: Antitumor activity against human TK10 cells after 48 hrs by SRB assay; settings: TK-10, 48 h; method in brief: as §3
OVCAR-8 = assay: Antitumor activity against human OVCAR8 cells after 48 hrs by SRB assay; settings: OVCAR-8, 48 h; method in brief: as §4
UACC-257 = assay: Antitumor activity against human UACC257 cells after 48 hrs by SRB assay; settings: UACC-257, 48 h; method in brief: as §3
SF-295 = assay: Antitumor activity against human SF295 cells after 48 hrs by SRB assay; settings: SF-295, 48 h; method in brief: as §4
NCI-H322M [6] = assay: Antitumor activity against human NCI-H322M cells after 48 hrs by SRB assay; method in brief: as §4
A549 [7] = assay: Antitumor activity against human A549 cells after 48 hrs by SRB assay; settings: A549, 48 h; method in brief: as §4
SR = assay: Antitumor activity against human SR cells after 48 hrs by SRB assay; method in brief: as §3
HT-29 [8] = assay: Antiproliferative activity against human HT-29 cells after 48 hrs by SRB assay; settings: HT-29, 48 h; method in brief: as §4
[9] = read-out: LC50 (the source's name)
[10] = read-out: pLC50 (the source's name) (converted)

## COc1ccc(/C(=C2\O[C@@H]([C@H]3COC(C)(C)O3)[C@H]3OC(C)(C)O[C@@H]23)c2cc(OC)c(OC)c(OC)c2)cc1O
PC-3 [1]
  Activity: 29.4%
HT-29 [2]
  Activity: 113.24%
KM12
  Activity: 5.71%
NCI-H322M [3]
  Activity: 91.51%
CCRF-CEM
  Activity: 60.8%
MOLT-4
  Activity: 60.46%
RPMI-8226
  Activity: 36.38%
A549 [4]
  Activity: 80.05%
HCT-15
  Activity: 32.51%
NCI-H460
  Activity: 103.52%
EKVX
  Activity: 100.52%
OVCAR-5
  Activity: 92.89%
786-0
  Activity: 86.28%
SF-539
  GI50: 3.15 µM
  TGI: 8.75 µM
SF-539; [9]
  CC50: 86 µM
DU-145; read-out: GI50
  GI50: 3.93 µM
DU-145; [9]
  CC50: > 100 µM
DU-145; read-out: TGI
  TGI: > 100 µM
DU-145; read-out: pGI50 (converted)
  GI50: 3.89 µM
DU-145; [10]
  CC50: > 100 µM
DU-145; read-out: pTGI (converted)
  TGI: > 100 µM
PC-3 [5]; [9]
  CC50: > 100 µM
PC-3 [5]; read-out: TGI
  TGI: > 100 µM
PC-3 [5]; read-out: pGI50 (converted)
  GI50: 4.17 µM
PC-3 [5]; [10]
  CC50: > 100 µM
PC-3 [5]; read-out: pTGI
  TGI: > 100 µM
TK-10; read-out: GI50
  GI50: 3.66 µM
TK-10; [9]
  CC50: > 100 µM
TK-10; read-out: TGI
  TGI: 86.3 µM
TK-10; read-out: pGI50 (converted)
  GI50: 36.3 µM
TK-10; [10]
  CC50: > 100 µM
TK-10; read-out: pTGI (converted)
  TGI: 87.1 µM
OVCAR-8; read-out: GI50
  GI50: 6.56 µM
OVCAR-8; [9]
  CC50: > 100 µM
OVCAR-8; read-out: TGI
  TGI: > 100 µM
OVCAR-8; read-out: pGI50 (converted)
  GI50: 8.51 µM
OVCAR-8; [10]
  CC50: > 100 µM
OVCAR-8; read-out: pTGI
  TGI: > 100 µM
UACC-257; read-out: GI50
  GI50: 39.4 µM
UACC-257; [9]
  CC50: > 100 µM
UACC-257; read-out: TGI
  TGI: > 100 µM
UACC-257; read-out: pGI50 (converted)
  GI50: 39.8 µM
UACC-257; [10]
  CC50: > 100 µM
UACC-257; read-out: pTGI (converted)
  TGI: > 100 µM
SF-295; [9]
  CC50: > 100 µM
SF-295; read-out: TGI
  TGI: 43.8 µM
SF-295; read-out: pGI50 (converted)
  GI50: 18.6 µM
SF-295; [10]
  CC50: > 100 µM
SF-295; read-out: pTGI (converted)
  TGI: 43.7 µM
NCI-H322M [6]; read-out: GI50
  GI50: 9.6 µM
NCI-H322M [6]; [9]
  CC50: > 100 µM
NCI-H322M [6]; read-out: TGI
  TGI: > 100 µM
NCI-H322M [6]; read-out: pGI50 (converted)
  GI50: 9.55 µM
NCI-H322M [6]; [10]
  CC50: > 100 µM
NCI-H322M [6]; read-out: pTGI
  TGI: > 100 µM
A549 [7]; read-out: GI50
  GI50: 22.7 µM
A549 [7]; [9]
  CC50: > 100 µM
A549 [7]; read-out: TGI
  TGI: > 100 µM
A549 [7]; read-out: pGI50 (converted)
  GI50: 22.9 µM
A549 [7]; [10]
  CC50: > 100 µM
A549 [7]; read-out: pTGI (converted)
  TGI: > 100 µM
SR; read-out: GI50
  GI50: 6.1 µM
SR; [9]
  CC50: > 100 µM
SR; read-out: TGI
  TGI: > 100 µM
SR; read-out: pGI50 (converted)
  GI50: 6.17 µM
SR; [10]
  CC50: > 100 µM
SR; read-out: pTGI
  TGI: > 100 µM
HT-29 [8]
  LC50 (50% net cell kill): > 100 µM
HT-29 [8]; read-out: GI50
  GI50: 4.1 µM
HT-29 [8]; read-out: TGI
  TGI: 17.8 µM
HT-29 [8]; read-out: pGI50 (converted)
  GI50: 4.07 µM
HT-29 [8]; [10]
  CC50: > 100 µM
HT-29 [8]; read-out: pTGI (converted)
  TGI: 17.8 µM
